Calls of active or inactive are those of the source. The rule behind the calls is not given here.
Columns and labels:
[1] = target: Receptor-type tyrosine-protein kinase FLT3 (Homo sapiens) (UniProt P36888); settings: MOLM-14, 0.03 to 3 uM
[2] = Antiproliferative activity against human MOLM14 cells after 72 hrs by CelltiterGlo assay; format: functional; settings: MOLM-14, 72 h
[3] = target: Platelet-derived growth factor receptor beta (Homo sapiens) (UniProt P09619); assay: Inhibition of PDGFRB (unknown origin) expressed in BaF3 cells assessed as inhibition of cell proliferation after 72 hrs by CelltiterGlo assay; format: cell-based
[4] = target: Tyrosine-protein kinase JAK3 (Homo sapiens) (UniProt P52333); assay: Inhibition of JAK3 (unknown origin) expressed in BaF3 cells assessed as inhibition of cell proliferation after 72 hrs by CelltiterGlo assay; format: cell-based
[5] = target: Receptor-type tyrosine-protein kinase FLT3 (Homo sapiens) (UniProt P36888); settings: MOLM-14, 0.03 to 3 uM; remark: listed apart in the source
[6] = Cell cycle arrest in human MOLM14 cells assessed as accumulation at G0/G1 phase at 0.03 to 1 uM after 24 hrs by flow cytometry; format: functional, cell-based; settings: MOLM-14
MOLM-13 [7] = assay: Induction of apoptosis in human MOLM13 cells assessed as cleaved caspase-3 level at 0.03 to 1 uM after 12 hrs by immunoblot analysis; format: functional, cell-based
[8] = Cell cycle arrest in human MOLM13 cells assessed as accumulation at G0/G1 phase at 0.03 to 1 uM after 12 hrs by flow cytometry; format: functional, cell-based; settings: MOLM-13
[9] = target: Tyrosine-protein kinase Lck (Homo sapiens) (UniProt P06239); assay: Inhibition of LCK (unknown origin) assessed as remaining activity at 1 uM relative to control
Sequence of Tyrosine-protein kinase Lck (Homo sapiens) (P06239 2-509 limits assumed): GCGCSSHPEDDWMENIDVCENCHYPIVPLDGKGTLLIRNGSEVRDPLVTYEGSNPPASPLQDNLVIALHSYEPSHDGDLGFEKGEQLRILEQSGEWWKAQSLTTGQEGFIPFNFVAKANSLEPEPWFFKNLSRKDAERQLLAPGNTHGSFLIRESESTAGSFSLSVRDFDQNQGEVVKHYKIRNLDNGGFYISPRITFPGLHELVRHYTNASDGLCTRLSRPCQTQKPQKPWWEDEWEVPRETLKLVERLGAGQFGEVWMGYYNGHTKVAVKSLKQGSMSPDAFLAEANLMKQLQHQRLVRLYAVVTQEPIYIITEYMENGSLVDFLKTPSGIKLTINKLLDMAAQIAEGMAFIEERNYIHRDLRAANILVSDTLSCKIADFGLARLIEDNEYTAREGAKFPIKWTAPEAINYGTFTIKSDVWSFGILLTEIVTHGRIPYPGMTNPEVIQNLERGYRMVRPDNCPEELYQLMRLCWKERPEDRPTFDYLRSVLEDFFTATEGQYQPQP
Procedure, shortened: (§1)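 KinomeScan competition binding panel of 468 kinases, with the compound tested at 1 µM. Each kinase's result is reported as percent activity remaining relative to a DMSO control.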

[10] = Tmax in Sprague-Dawley rat at 10 mg/kg, po; format: ADME, organism-based; settings: in vivo
[11] = target: Tyrosine-protein kinase HCK (Homo sapiens) (UniProt P08631); assay: Inhibition of HCK (unknown origin) assessed as remaining activity at 1 uM relative to control
Procedure, shortened: (§2)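 KinomeScan competitive binding panel of 468 kinases. Compound tested at a single 1 µM concentration. Read-out is percent of kinase activity remaining relative to a DMSO control.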

[12] = system: Receptor-type tyrosine-protein kinase FLT3 (Homo sapiens), P36888 [UNDEFINED MUTATION]; settings: BaF3
Sequence of Receptor-type tyrosine-protein kinase FLT3 (Homo sapiens), P36888 [UNDEFINED MUTATION] (P36888 whole entry, looked up, change not shown): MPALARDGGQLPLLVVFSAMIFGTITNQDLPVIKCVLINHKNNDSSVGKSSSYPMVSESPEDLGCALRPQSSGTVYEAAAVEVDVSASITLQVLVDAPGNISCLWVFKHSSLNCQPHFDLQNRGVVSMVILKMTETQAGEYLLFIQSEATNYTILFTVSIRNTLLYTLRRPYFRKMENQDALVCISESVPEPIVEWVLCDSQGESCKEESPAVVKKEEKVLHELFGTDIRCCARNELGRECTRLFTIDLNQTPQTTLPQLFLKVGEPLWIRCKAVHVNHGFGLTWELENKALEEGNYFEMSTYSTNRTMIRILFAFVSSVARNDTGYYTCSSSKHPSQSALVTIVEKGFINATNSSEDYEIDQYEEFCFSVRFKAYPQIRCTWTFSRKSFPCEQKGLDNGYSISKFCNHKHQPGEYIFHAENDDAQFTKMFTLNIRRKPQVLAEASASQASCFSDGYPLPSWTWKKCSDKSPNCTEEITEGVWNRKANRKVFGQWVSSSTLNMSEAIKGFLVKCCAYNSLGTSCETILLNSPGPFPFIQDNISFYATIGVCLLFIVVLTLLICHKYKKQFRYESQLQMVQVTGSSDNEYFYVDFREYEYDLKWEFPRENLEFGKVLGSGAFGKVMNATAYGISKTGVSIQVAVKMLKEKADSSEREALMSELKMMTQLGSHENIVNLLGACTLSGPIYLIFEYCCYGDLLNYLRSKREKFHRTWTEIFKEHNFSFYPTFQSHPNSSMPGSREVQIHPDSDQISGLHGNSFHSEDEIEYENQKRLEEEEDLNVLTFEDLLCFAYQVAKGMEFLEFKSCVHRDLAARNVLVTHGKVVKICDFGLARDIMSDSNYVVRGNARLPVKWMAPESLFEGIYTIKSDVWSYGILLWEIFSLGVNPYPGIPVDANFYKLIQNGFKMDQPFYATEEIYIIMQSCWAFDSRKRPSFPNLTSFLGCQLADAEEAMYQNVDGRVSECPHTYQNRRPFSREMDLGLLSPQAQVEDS

[13] = target: Receptor-type tyrosine-protein kinase FLT3 (Homo sapiens) (UniProt P36888); settings: MV4-11, 0.03 to 3 uM
[14] = target: Tyrosine-protein kinase JAK1 (Homo sapiens) (UniProt P23458); assay: Inhibition of JAK1 (unknown origin) expressed in BaF3 cells assessed as inhibition of cell proliferation after 72 hrs by CelltiterGlo assay; format: cell-based
[15] = Cytotoxicity against mouse BAF3 cells assessed as cell proliferation after 72 hrs by CelltiterGlo assay; format: cell-based
[16] = target: Receptor tyrosine-protein kinase erbB-3 (Homo sapiens) (UniProt P21860); assay: Inhibition of ERBB3 (unknown origin) assessed as remaining activity at 1 uM relative to control
Sequence of Receptor tyrosine-protein kinase erbB-3 (Homo sapiens) (P21860 whole entry): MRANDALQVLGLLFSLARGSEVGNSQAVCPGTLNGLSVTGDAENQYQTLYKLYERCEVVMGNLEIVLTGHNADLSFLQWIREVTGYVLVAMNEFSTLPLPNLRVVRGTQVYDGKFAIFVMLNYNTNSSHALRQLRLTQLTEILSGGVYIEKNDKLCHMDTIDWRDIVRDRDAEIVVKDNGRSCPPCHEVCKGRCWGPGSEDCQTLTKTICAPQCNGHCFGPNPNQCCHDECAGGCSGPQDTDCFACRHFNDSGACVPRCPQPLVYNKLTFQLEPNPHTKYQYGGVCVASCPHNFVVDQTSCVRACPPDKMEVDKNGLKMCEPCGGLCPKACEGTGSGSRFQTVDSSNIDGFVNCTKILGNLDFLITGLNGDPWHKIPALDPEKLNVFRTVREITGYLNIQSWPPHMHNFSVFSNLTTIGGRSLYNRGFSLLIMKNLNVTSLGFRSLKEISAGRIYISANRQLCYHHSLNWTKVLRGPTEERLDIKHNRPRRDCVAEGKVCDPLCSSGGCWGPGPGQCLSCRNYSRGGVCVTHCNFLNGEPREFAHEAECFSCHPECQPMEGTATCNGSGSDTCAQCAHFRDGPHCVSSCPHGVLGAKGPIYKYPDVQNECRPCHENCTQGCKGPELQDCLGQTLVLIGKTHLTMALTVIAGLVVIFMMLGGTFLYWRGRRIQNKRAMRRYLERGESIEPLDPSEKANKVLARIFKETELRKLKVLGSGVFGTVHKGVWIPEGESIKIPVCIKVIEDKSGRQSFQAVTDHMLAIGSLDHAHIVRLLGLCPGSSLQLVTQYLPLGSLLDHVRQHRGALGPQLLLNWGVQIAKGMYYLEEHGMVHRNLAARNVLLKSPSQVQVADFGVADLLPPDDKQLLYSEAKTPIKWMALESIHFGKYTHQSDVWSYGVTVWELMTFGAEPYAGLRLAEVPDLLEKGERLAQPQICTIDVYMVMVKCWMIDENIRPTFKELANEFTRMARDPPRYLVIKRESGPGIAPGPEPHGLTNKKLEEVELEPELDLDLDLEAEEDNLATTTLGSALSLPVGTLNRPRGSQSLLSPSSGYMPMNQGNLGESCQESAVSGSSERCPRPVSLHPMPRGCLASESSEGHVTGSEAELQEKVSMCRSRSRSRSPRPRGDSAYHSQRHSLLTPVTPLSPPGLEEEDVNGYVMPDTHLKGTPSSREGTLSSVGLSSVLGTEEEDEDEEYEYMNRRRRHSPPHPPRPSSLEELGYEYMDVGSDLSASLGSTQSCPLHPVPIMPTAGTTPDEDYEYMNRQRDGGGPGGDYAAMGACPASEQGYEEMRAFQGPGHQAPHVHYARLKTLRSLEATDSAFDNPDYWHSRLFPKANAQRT
Procedure, shortened: as §2

[17] = target: Proto-oncogene tyrosine-protein kinase receptor Ret (Homo sapiens) (UniProt P07949); assay: Inhibition of RET (unknown origin) assessed as remaining activity at 1 uM relative to control
Sequence of Proto-oncogene tyrosine-protein kinase receptor Ret (Homo sapiens) (P07949 whole entry): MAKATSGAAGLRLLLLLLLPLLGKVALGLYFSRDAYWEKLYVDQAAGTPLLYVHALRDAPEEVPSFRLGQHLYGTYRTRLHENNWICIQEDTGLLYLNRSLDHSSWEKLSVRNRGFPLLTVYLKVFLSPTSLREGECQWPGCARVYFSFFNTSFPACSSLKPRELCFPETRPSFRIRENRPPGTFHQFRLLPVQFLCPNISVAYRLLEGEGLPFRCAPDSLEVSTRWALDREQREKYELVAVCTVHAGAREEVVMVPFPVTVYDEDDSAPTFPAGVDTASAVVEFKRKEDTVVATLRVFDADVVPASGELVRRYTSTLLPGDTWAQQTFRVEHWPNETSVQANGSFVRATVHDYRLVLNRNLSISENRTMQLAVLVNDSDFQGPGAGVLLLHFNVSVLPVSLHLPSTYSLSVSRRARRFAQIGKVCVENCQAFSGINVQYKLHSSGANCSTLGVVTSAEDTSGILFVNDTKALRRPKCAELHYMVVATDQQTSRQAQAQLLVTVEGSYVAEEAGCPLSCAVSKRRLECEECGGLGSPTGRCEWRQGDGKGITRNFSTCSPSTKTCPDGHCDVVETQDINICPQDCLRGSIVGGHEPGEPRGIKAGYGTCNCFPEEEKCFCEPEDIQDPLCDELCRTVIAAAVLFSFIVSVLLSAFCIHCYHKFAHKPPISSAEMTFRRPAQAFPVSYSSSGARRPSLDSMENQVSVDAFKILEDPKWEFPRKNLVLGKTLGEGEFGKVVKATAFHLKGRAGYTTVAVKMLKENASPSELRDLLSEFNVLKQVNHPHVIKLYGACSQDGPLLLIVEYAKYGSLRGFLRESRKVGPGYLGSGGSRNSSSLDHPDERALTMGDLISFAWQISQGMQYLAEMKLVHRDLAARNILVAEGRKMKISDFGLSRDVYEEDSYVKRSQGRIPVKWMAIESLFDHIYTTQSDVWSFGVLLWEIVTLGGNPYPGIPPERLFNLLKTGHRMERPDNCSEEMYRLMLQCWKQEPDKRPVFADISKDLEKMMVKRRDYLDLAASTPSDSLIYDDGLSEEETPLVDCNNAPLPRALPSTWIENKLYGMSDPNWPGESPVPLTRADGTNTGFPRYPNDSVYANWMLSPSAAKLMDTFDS
Procedure, shortened: as §1

Mus musculus = assay: Toxicity in nu/nu mouse xenografted with human MV4-11 cells assessed as body weight at 12.5 to 50 mg/kg/day administered via oral gavge; format: organism-based; settings: in vivo
Procedure, shortened: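 Female nu/nu mice carried established MV4-11 xenografts. Daily oral gavage of 12.5, 25.0 or 50.0 mg/kg/d, or vehicle, began once tumors reached 200 to 400 mm3. Each group had 5 animals, and body weight was tracked over a 22-day treatment period. Data are given as mean ± SEM.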

[18] = target: Proto-oncogene tyrosine-protein kinase receptor Ret (Homo sapiens) (UniProt P07949); assay: Inhibition of RET (unknown origin) expressed in BaF3 cells assessed as inhibition of cell proliferation after 72 hrs by CelltiterGlo assay; format: cell-based
[19] = Oral bioavailability in Sprague-Dawley rat at 10 mg/kg; format: ADME, organism-based; settings: in vivo
[20] = AUC (0 to t) in Sprague-Dawley rat at 1 mg/kg, iv; format: ADME, organism-based; settings: in vivo
MV4-11 [21] = assay: Cell cycle arrest in human MV4-11 cells assessed as accumulation at G0/G1 phase at 0.03 to 1 uM after 24 hrs by flow cytometry; format: functional, cell-based
[22] = target: Tyrosine-protein kinase BTK (Homo sapiens, UniProt Q06187); assay: Inhibition of BTK (unknown origin) by ADP-Glo assay
[23] = target: T1, Mast/stem cell growth factor receptor Kit (Homo sapiens, UniProt P10721); assay: Inhibition of c-KIT (unknown origin) by ADP-Glo assay
T1 sequence (P10721 whole entry): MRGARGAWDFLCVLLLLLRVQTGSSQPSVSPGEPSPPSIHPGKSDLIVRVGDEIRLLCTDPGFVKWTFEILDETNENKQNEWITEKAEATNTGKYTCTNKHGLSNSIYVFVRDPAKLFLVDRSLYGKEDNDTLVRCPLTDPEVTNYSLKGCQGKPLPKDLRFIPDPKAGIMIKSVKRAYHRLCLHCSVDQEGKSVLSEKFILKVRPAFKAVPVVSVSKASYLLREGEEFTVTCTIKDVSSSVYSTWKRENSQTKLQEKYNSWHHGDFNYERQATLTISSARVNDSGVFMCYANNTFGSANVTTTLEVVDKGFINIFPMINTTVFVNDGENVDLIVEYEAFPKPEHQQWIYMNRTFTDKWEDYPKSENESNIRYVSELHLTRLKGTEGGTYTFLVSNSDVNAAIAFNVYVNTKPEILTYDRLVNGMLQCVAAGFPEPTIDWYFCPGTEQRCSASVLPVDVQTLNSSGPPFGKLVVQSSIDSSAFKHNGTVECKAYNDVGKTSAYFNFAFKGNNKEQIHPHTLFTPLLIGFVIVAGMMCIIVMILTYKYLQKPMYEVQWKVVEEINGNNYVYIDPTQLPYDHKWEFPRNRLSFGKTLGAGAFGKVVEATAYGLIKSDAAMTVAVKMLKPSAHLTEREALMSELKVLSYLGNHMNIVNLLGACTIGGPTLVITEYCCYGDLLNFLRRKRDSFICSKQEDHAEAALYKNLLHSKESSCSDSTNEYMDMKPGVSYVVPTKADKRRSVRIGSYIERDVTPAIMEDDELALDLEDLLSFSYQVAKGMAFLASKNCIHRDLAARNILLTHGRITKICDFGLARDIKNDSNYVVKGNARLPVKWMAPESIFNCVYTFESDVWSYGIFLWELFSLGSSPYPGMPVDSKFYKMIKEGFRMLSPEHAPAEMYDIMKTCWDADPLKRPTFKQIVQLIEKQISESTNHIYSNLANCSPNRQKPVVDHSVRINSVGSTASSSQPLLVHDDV
Procedure, shortened: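 Biochemical activity assay in ADP-Glo format using purified c-KIT kinase protein. It was run to confirm the binding-panel findings.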

MV4-11 [24] = assay: Antitumor activity against human MV4-11 cells xenografted in nu/nu mouse assessed as tumor weight at 25 mg/kg/day administered via oral gavage measured after 22 days of treatment (reference value: 2.5 g); format: functional
[25] = target: Receptor-type tyrosine-protein kinase FLT3 (Homo sapiens) (UniProt P36888); settings: BaF3
MV4-11 [26] = assay: Induction of apoptosis in human MV4-11 cells assessed as cleaved caspase-3 level at 0.03 to 1 uM after 48 hrs by immunoblot analysis; format: functional, cell-based
[27] = AUC(0 to infinity) in Sprague-Dawley rat at 10 mg/kg, po; format: ADME, organism-based; set-up: dose 10 mg/kg, route oral, time infinity; settings: in vivo
[28] = target: Receptor-type tyrosine-protein kinase FLT3 (Homo sapiens) (UniProt P36888); settings: MOLM-13, 0.03 to 3 uM
MOLM-13 [29] = assay: Induction of apoptosis in human MOLM13 cells assessed as cleaved PARP level at 0.03 to 1 uM after 12 hrs by immunoblot analysis; format: functional, cell-based
[30] = target: Tyrosine-protein kinase Blk (Homo sapiens) (UniProt P51451); assay: Inhibition of BLK (unknown origin) assessed as remaining activity at 1 uM relative to control
Procedure, shortened: as §2

MOLM-14 = assay: Induction of apoptosis in human MOLM14 cells assessed as cleaved PARP level at 0.03 to 1 uM after 24 hrs by immunoblot analysis; format: functional, cell-based
[31] = Antiproliferative activity against human U2932 cells after 72 hrs by CelltiterGlo assay; format: functional; settings: U2932, 72 h
[32] = Cmax in Sprague-Dawley rat at 10 mg/kg, po; format: ADME, organism-based; set-up: dose 10 mg/kg, route oral; settings: in vivo
[33] = target: T1, Mast/stem cell growth factor receptor Kit; assay: Inhibition of c-KIT (unknown origin) expressed in BaF3 cells assessed as inhibition of cell proliferation after 72 hrs by CelltiterGlo assay; format: cell-based
[34] = Half life in Sprague-Dawley rat at 10 mg/kg, po; format: ADME, organism-based; settings: in vivo
[35] = AUC(0 to t) in Sprague-Dawley rat at 10 mg/kg, po; format: ADME, organism-based; settings: in vivo
[36] = Antiproliferative activity against human U937 cells after 72 hrs by CelltiterGlo assay; format: functional; settings: U-937, 72 h

Sequence of Receptor-type tyrosine-protein kinase FLT3 (Homo sapiens) (P36888 whole entry): as the sequence (P36888 whole entry, looked up, change not shown) above

inhibition [1]: Active
GI50 [3]: 680 nM
GI50 [4]: 2500 nM
inhibition [5]: Active
Activity [9]: 0%
Tmax [10]: 1.67 h
Activity [11]: 0.5%
GI50 [12]: 170 nM
inhibition [13]: Active
GI50 [14]: 3.8 µM
Activity [16]: 0.05%
Activity [17]: 0.4%
GI50 [18]: 650 nM
bioavailability [19]: 30.4%
AUC(0-t) [20]: 607 ng·h/mL
IC50 [22]: 421 nM
IC50 [23]: 559 nM
GI50 [25]: 16 nM
AUCinf [27]: 1880 ng·h/mL
inhibition [28]: Active
Activity [30]: 0.1%
Cmax [32]: 458 ng/mL
GI50 [33]: 1900 nM
half-life [34]: 74.4 min
AUC(0-t) [35]: 1830 ng·h/mL
Compound: CN(C)CC(=O)N1CCC[C@@H](n2nc(-c3ccc(Oc4ccccc4)cc3)c3c(N)ncnc32)C1
GI50 [2]: 42 nM
Activity [6]: Active
Activity (MOLM-13 [7]): Active
Activity [8]: Active
GI50 at 72 h [15]: 4.9 µM
Activity (Mus musculus): Non-toxic
Activity (MV4-11 [21]): Active
Activity (MV4-11 [24]): 0.94 g
Activity (MV4-11 [26]): Active
Activity (MOLM-13 [29]): Active
Activity (MOLM-14): Active
GI50 [31]: 1600 nM
GI50 [36]: 9.7 µM
